Data published in ChEMBL document CHEMBL4118249, “Discovery and Identification of Small Molecules as Methuosis Inducers with in Vivo Antitumor Activities” (J Med Chem, 2018).
Blank lines part the entries; values can stand above or below the molecule they belong to. Activity calls are given as the source filed them. The calls are words filed in the database; no cut-off is given here.

What was measured:
[1] = tested on: MDA-MB-231; assay: Induction of methuosis in human MDA-MB-231 cells assessed as macropinocytosis at 2 uM after 12 hrs by lucifer yellow CH staining based phase contrast fluorescent microscopic analysis; format: functional, cell-based
Summary of the method: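 MDA-MB-231 incubated with 2 µM compound and Lucifer yellow together for 12 h, PBS-washed, imaged by phase contrast and confocal fluorescence.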

[2] = tested on: MDA-MB-231; assay: Antitumor activity against human MDA-MB-231 cells xenografted in iv dosed Balb/c nude mouse assessed as tumor growth inhibition administered once daily for 13 days measured 6 hrs post last dose; format: functional, organism-based
Summary of the method: (§1)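 Female BALB/c nude mice (4–6 weeks) injected subcutaneously with 5×10^6 MDA-MB-231 cells; at ~100 mm3 (length×width²×0.5) randomized (n = 6) and dosed iv by tail vein once daily at 5 or 20 mg/kg in 10% Kolliphor HS 15 in saline, or vehicle; tumor volume and weight measured daily; tumors excised 6 h after final dose, H&E stained.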

[3] = tested on: MDA-MB-231; assay: Induction of methuosis in human MDA-MB-231 cells assessed as increase in vacuole formation at 2 uM after 24 hrs in presence of autophagy inhibitor 3-MA by optical microscopic analysis; format: functional, cell-based
Summary of the method: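 Optical microscopy of MDA-MB-231 after 24 h with DMSO, 1 mM 3-MA, 2 µM compound, or both.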

[4] = tested on: MDA-MB-231; assay: Antiproliferative activity against human MDA-MB-231 cells after 48 hrs by crystal violet staining based microscopic method; format: functional, cell-based
Summary of the method: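 MDA-MB-231 seeded, cultured 12 h, medium refreshed, then exposed to 0.1% DMSO or graded compound concentrations for 48 h; fixed in 4% paraformaldehyde 15 min at room temperature, stained with crystal violet, examined by optical microscopy and quantified.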

[5] = tested on: MDA-MB-231; assay: Induction of methuosis in human MDA-MB-231 cells assessed as increase in vacuole formation at 2 uM after 24 hrs in presence of necrosis inhibitor necrostatin-1 by optical microscopic analysis; format: functional, cell-based
Summary of the method: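 Optical microscopy of MDA-MB-231 after 24 h with DMSO, 50 µM necrostatin-1, 2 µM compound, or both.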

[6] = tested on: MDA-MB-231; assay: Induction of apoptosis in human MDA-MB-231 cells assessed as PARP cleavage at 0.5 to 4 uM after 24 hrs by Western blot analysis; format: functional, cell-based
Summary of the method: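 MDA-MB-231 treated 24 h with DMSO, graded compound concentrations or staurosporine; lysed, equal protein separated by 10–15% SDS-PAGE, PVDF transfer, probed for PARP and cleaved PARP, ECL detection.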

[7] = tested on: MDA-MB-231; assay: Induction of methuosis in human MDA-MB-231 cells assessed as increase in vacuole formation at 2 uM after 24 hrs in presence of pan-caspase inhibitor Z-VAD-FMK by optical microscopic analysis; format: functional, cell-based
Summary of the method: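 Optical microscopy of MDA-MB-231 after 24 h with DMSO, 100 µM Z-VAD-FMK, 2 µM compound, or both.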

[8] = tested on: MDA-MB-231; assay: Induction of apoptosis in human MDA-MB-231 cells assessed as caspase-3 activation at 0.5 to 4 uM after 24 hrs; format: functional, cell-based
Summary of the method: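 After 24 h exposure to DMSO, graded compound concentrations or staurosporine, MDA-MB-231 cells were harvested, lysed and caspase 3 activity measured with a commercial activity kit.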

[9] = tested on: MDA-MB-231; assay: Induction of methuosis in human MDA-MB-231 cells assessed as macropinocytosis at 2 uM after 12 hrs by lyso-tracker red staining based phase contrast fluorescent microscopic analysis; format: functional, cell-based
Summary of the method: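 MDA-MB-231 treated 2 µM for 12 h, then loaded with Lyso-tracker Red; phase-contrast and confocal fluorescence imaging.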

[10] = tested on: MDA-MB-231; assay: Induction of mitochondria originated vacuolization in human MDA-MB-231 cells assessed as mitochondrial swelling at 2 uM after 12 hrs by uranyl acetate or lead citrate staining based transmission electron microscopic analysis; format: functional, cell-based
Summary of the method: (§2)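 MDA-MB-231 given DMSO or 2 µM for 12 h; fixed in 2.5% glutaraldehyde (0.1 M PBS pH 7.4, 4 °C, 3 h), post-fixed 1% OsO4, ethanol-dehydrated, Spurr's resin embedded; 70 nm sections stained with uranyl acetate or lead citrate, viewed by TEM for organelle swelling.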

[11] = tested on: MDA-MB-231; assay: Induction of methuosis in human MDA-MB-231 cells xenografted in Balb/c nude mouse assessed as vacuole formation in tumor at 20 mg/kg, iv administered once daily for 13 days measured 6 hrs post last dose by H and E staining based light microscopic method; format: functional, organism-based; summary of the method: as §1
[12] = tested on: MDA-MB-231; assay: Induction of mitochondria originated vacuolization in human MDA-MB-231 cells at 2 uM after 12 hrs by Mito-tracker red staining based phase contrast fluorescent microscopic analysis; format: functional, cell-based
Summary of the method: (§3)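 MDA-MB-231 attached overnight on glass-bottom dishes, treated with DMSO or 2 µM for 12 h, then loaded with ER-tracker or Mito-tracker Red; phase-contrast and confocal fluorescence imaging.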

[13] = tested on: MDA-MB-231; assay: Induction of methuosis in human MDA-MB-231 cells assessed as increase in vacuole formation at 2 uM after 12 to 24 hrs by optical microscopic analysis; format: functional, cell-based
Summary of the method: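 MDA-MB-231 treated with 2 µM and inspected by optical microscopy at successive times (12, 24, 48 h) for vesicle accumulation and vacuole fusion.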

[14] = tested on: MDA-MB-231; assay: Induction of endoplasmic reticulum originated vacuolization in human MDA-MB-231 cells at 2 uM after 12 hrs by ER-tracker staining based phase contrast fluorescent microscopic analysis; format: functional, cell-based; summary of the method: as §3
[15] = tested on: MDA-MB-231; assay: Induction of methuosis in human MDA-MB-231 cells assessed as late endosomal marker Rab7 on vacuole membranes at 2 uM after 12 hrs by anti-Rab7 staining based immunofluorescent microscopic analysis
[16] = tested on: MDA-MB-231; assay: Antiproliferative activity against human MDA-MB-231 cells at 2 uM after 48 hrs in presence of necrosis inhibitor necrostatin-1 by MTS assay; format: functional, cell-based
Summary of the method: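 MDA-MB-231 given DMSO, 50 µM necrostatin-1, 2 µM compound, or combinations for 48 h; viability by MTS, means ± SD of triplicate samples.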

[17] = tested on: MDA-MB-231; assay: Induction of endoplasmic reticulum originated vacuolization in human MDA-MB-231 cells assessed as endoplasmic reticulum swelling at 2 uM after 12 hrs by uranyl acetate or lead citrate staining based transmission electron microscopic analysis; format: functional, cell-based; summary of the method: as §2
[18] = tested on: MDA-MB-231; assay: Antiproliferative activity against human MDA-MB-231 cells at 2 uM after 48 hrs in presence of autophagy inhibitor 3-MA by MTS assay; format: functional, cell-based
Summary of the method: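 MDA-MB-231 given DMSO, 1 mM 3-MA, 2 µM compound, or the combination for 48 h; viability by MTS, means ± SD of triplicate samples.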

[19] = tested on: MDA-MB-231; assay: Antiproliferative activity against human MDA-MB-231 cells at 2 uM after 48 hrs in presence of pan-caspase inhibitor Z-VAD-FMK by MTS assay; format: functional, cell-based
Summary of the method: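 Cells pretreated 1 h with 100 µM Z-VAD-FMK, then 2 µM compound (0.1 µM staurosporine as comparator) alone or combined for 48 h; MTS viability, means ± SD of triplicates.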

[20] = tested on: Mus musculus; assay: Toxicity in ICR mouse assessed as body weight loss at 20 mg/kg, iv administered once daily for 12 days; format: organism-based; details: in vivo, 288 h
Summary of the method: (§4)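 Healthy ICR mice dosed at 20 mg/kg for 12 days; normal tissues examined for vacuoles, body weight and blood chemistry assessed.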

[21] = tested on: Mus musculus; assay: Toxicity in ICR mouse assessed as effect on ALT level in serum at 20 mg/kg, iv administered once daily for 12 days; format: organism-based; details: in vivo, 288 h; summary of the method: as §4
[22] = tested on: Mus musculus; assay: Toxicity in ICR mouse assessed as effect on AST level in serum at 20 mg/kg, iv administered once daily for 12 days; format: organism-based; details: in vivo, 288 h; summary of the method: as §4
[23] = tested on: Mus musculus; assay: Induction of vacuolization in ICR mouse at 20 mg/kg, iv administered once daily for 12 days measured post last dose by H and E staining based light microscopic method; format: organism-based; details: in vivo, 288 h; summary of the method: as §4
[24] = tested on: HCT-116; assay: Antiproliferative activity against human HCT116 cells after 48 hrs by MTS assay; format: functional, cell-based; details: HCT-116, 48 h
[25] = tested on: SK-MEL-28; assay: Antiproliferative activity against human SK-MEL-28 cells after 48 hrs by MTS assay; format: functional, cell-based; details: SK-MEL-28, 48 h
[26] = Volume of distribution in Balb/c nude mouse at 1 mg/kg, iv; format: ADME, organism-based; details: in vivo
[27] = tested on: MCF-10A; assay: Cytotoxicity against human MCF10A cells assessed as reduction in cell viability after 48 hrs by MTS assay; format: cell-based
[28] = tested on: MDA-MB-231; assay: Induction of methuosis in human MDA-MB-231 cells assessed as increase in vacuole formation at 1 uM after 24 hrs by phase contrast microscopic analysis relative to control; format: functional
[29] = tested on: BGC-823; assay: Antiproliferative activity against human BGC823 cells after 48 hrs by MTS assay; format: functional, cell-based; details: BGC-823, 48 h
[30] = Half life in Balb/c nude mouse at 1 mg/kg, iv; format: ADME, organism-based; details: in vivo
[31] = tested on: A-375; assay: Antiproliferative activity against human A375 cells after 48 hrs by MTS assay; format: functional, cell-based; details: A-375, 48 h
[32] = tested on: HepG2; assay: Antiproliferative activity against human HepG2 cells after 48 hrs by MTS assay; format: functional, cell-based; details: HepG2, 48 h
[33] = tested on: MDA-MB-231; assay: Antitumor activity against human MDA-MB-231 cells xenografted in Balb/c nude mouse assessed as tumor growth inhibition at 20 mg/kg, iv administered once daily for 13 days measured 6 hrs post last dose relative to control; format: functional; details: MDA-MB-231, iv, read-out: TGI; summary of the method: as §1
[34] = tested on: A549; assay: Antiproliferative activity against human A549 cells after 48 hrs by MTS assay; format: functional, cell-based; details: A549, 48 h
[35] = tested on: Mus musculus; assay: Toxicity in Balb/c nude mouse xenografted with human MDA-MB-231 cells assessed as body weight loss at 5 to 20 mg/kg, iv administered once daily for 13 days measured daily during compound dosing; details: in vivo, 312 h
[36] = tested on: MDA-MB-231; assay: Induction of methuosis in human MDA-MB-231 cells assessed as increase in vacuole formation at 10 uM after 24 hrs by phase contrast microscopic analysis relative to control; format: functional
[37] = tested on: MDA-MB-231; assay: Antiproliferative activity against human MDA-MB-231 cells after 48 hrs by MTS assay; format: functional, cell-based; details: MDA-MB-231, 48 h
[38] = tested on: MCF7; assay: Antiproliferative activity against human MCF7 cells after 48 hrs by MTS assay; format: functional, cell-based; details: MCF7, 48 h
[39] = tested on: MDA-MB-231; assay: Antitumor activity against human MDA-MB-231 cells xenografted in Balb/c nude mouse assessed as tumor growth inhibition at 5 mg/kg, iv administered once daily for 13 days measured 6 hrs post last dose relative to control; format: functional; details: MDA-MB-231, iv, read-out: TGI; summary of the method: as §1
[40] = tested on: MDA-MB-435S; assay: Antiproliferative activity against human MDA-MB-435S cells after 48 hrs by MTS assay; format: functional, cell-based
[41] = tested on: SK-MEL-30; assay: Antiproliferative activity against human SK-MEL-30 cells after 48 hrs by MTS assay; format: functional, cell-based; details: SK-MEL-30, 48 h
[42] = Clearance in Balb/c nude mouse at 1 mg/kg, iv; format: ADME, organism-based; details: in vivo

Structure (SMILES): Cc1ccc(NC(=O)c2cccc(C(F)(F)F)c2)cc1Nc1cc(-c2cccnc2)nc2[nH]ccc12 [listing 1 of 2 here]
Activity [1]: Active
TGI [2]: Dose-dependent effect
Activity [3]: Active
Activity [4]: Dose-dependent effect
Activity [5]: Active
Activity [6]: inactive
Activity [7]: Active
Activity [8]: inactive
Activity [9]: Active
Activity [10]: inactive
Activity [11]: Active
Activity [12]: inactive
Activity [13]: Active
Activity [14]: inactive
Activity [15]: Active
Activity [16]: Active
Activity [17]: inactive
Activity [18]: Active
Activity [19]: Active

Structure (SMILES): Cc1ccc(NC(=O)c2cccc(C(F)(F)F)c2)cc1Nc1cc(-c2cccnc2)nc2[nH]ccc12.Cl
Activity [20]: Non-Toxic
Activity [21]: Non-Toxic
Activity [22]: Non-Toxic
Activity [23]: Non-Toxic

IC50 [24]: 1010 nM
IC50 [25]: 1370 nM
Vd [26]: 15.5 L/kg
IC50 [29]: 1570 nM
half-life [30]: 8.74 h
IC50 [31]: 326 nM
IC50 [32]: 1200 nM
IC50 [34]: 1890 nM
IC50 [37]: 1570 nM
IC50 [38]: 2610 nM
IC50 [40]: 2270 nM
IC50 [41]: 1660 nM
clearance [42]: 36.5 mL/min/kg
Structure (SMILES): Cc1ccc(NC(=O)c2cccc(C(F)(F)F)c2)cc1Nc1cc(-c2cccnc2)nc2[nH]ccc12 [listing 2 of 2 here]
IC50 [27]: > 10000 nM
Activity [28]: 99.75%
inhibition in vivo at 20 mg/kg [33]: 60.1%
Activity [35]: Non-Toxic
Activity [36]: 100%
inhibition in vivo at 5 mg/kg [39]: 25.9%
